Test [1] relates to Beta-TC3. Kind of test: Ability to repolarize beta-TC3 cell membrane potential; Not significant. Format: functional, cell-based, Rattus norvegicus.
Test [2] has as its system Beta-TC6. Kind of test: In vitro ability to inhibit glucose stimulated insulin release in beta-TC6 cells […]. The note with it: Mus musculus. It counts as functional, cell-based.
The species entered for test [3] is Rattus norvegicus. Put plainly: Relaxation of phenylephrine precontracted rat isolated aorta rings. Format: functional, organism-based.
Test [4] deals with Beta-TC3. Kind of test: Ability to repolarize beta-TC3 cell membrane potential. Format: functional, cell-based, Rattus norvegicus. To be noted: Mus musculus.
The subject of test [5] is Beta-TC6. Put plainly: In vitro efficacy to inhibit glucose stimulated insulin release in beta-TC6 cells […]. It counts as functional.
In test [6] the test system is Beta-TC6. Kind of test: In vitro ability to inhibit glucose stimulated insulin release in beta-TC6 cells […]; Not active. It counts as functional, cell-based.
For test [7], the species on record is Rattus norvegicus. Put plainly: Inhibitory effect on insulin release from rat islets. Format: functional, organism-based.
Test [8] has as its system Beta-TC3. Put plainly: Effect on membrane potential of mitochondria in beta-TC3 cells […]. Format: functional. To be noted: Mus musculus, read-out: ED50 (the source's name).
In test [9] the test system is HepG2. Put plainly: (§1) Effective concentration required for stimulation of glucose utilization in Hepatocytes (HEP-G2 cells). It counts as functional, cell-based. The note with it: Homo sapiens. The method, boiled down:
(§2)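 HEP-G2 glucose oxidation: 2×10^4 cells/well incubated overnight at 37 °C, 5% CO2. Compounds diluted from 100× DMSO stocks into medium with 10 μCi/mL D-(5-3H)-glucose, in duplicate, 3 h at 37 °C. Lysed with 10% TCA; 3H-water separated by evaporation and counted. Mean ± SEM of three experiments.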

The species named for test [10] is Rattus norvegicus. Kind of test: Efficacy to inhibit insulin release from rat islets. Format: functional, organism-based.
Test [11] concerns A10. Kind of test: Effect on membrane potential of mitochondria in A10 smooth muscle cells from rats. The note with it: Rattus norvegicus, read-out: ED50 (the source's name). Format: functional.
For test [12], the system named is HepG2. Put plainly: (§3) Maximum effect on glucose utilization in HepG2 cells expressed as % of full stimulation. It counts as functional. To be noted: Homo sapiens. The method, boiled down:
as §2

Test [13] has as its system A10. Put plainly: Effect on membrane potential of mitochondria of A10 smooth muscle cells in rats. It counts as functional. To be noted: Rattus norvegicus, read-out: ED50 (the source's name).
The species named for test [14] is Rattus norvegicus. Kind of test: Efficacy on insulin release from rat islets. It counts as functional, organism-based.
Test [15] has as its system HepG2. The description is as §3. Format: functional, Rattus norvegicus. To be noted: Homo sapiens. The gist of the method: as §2
The test system of test [16] is Beta-TC3. Kind of test: Effect on membrane potential of mitochondria of beta-TC3 cells in rats. It counts as functional, Rattus norvegicus. The note with it: Mus musculus, read-out: ED50 (the source's name).
Test [17] is filed under the species Rattus norvegicus. Kind of test: Effect on insulin release from rat islets. It counts as functional, organism-based.
Test [18] concerns HepG2. The test is described as §1. Format: functional, cell-based, Rattus norvegicus. To be noted: Homo sapiens. The method, boiled down: as §2
The species named for test [19] is Rattus norvegicus. Kind of test: Effective concentration required relaxation of precontracted rat aorta ring. Format: functional, organism-based.

A word on the IC50: it is the concentration that inhibits the measured activity by half. What is called Emax is the greatest response seen or fitted, relative to the assay's reference.

Consider `CC(N/C(=N\C#N)Nc1ccncc1)C(C)(C)C` (stereo unspecified) [PINACIDIL ANHYDROUS], for which the IC50 result in test [1] was “Not Active”; in test [2] it was over 100 µM; in test [3], 0.8 µM.

`CCC/N=C(\NC#N)Nc1cc(C(F)(F)F)cc(C(F)(F)F)c1`: in test [4], half-maximal inhibition (IC50) required 19 µM. The molecule further returned an Efficacy in test [5] of 53%.

Take `CC(C)CC/N=C(\NC#N)Nc1cc(F)cc(F)c1`: the IC50 entry in test [1] is “Not Active”; in test [6], “Not Active”; in test [3], 85 µM.

With `CCC(C)(C)/N=C(\NC#N)Nc1cc(C(F)(F)F)cc(C(F)(F)F)c1`, the IC50 entry in test [1] and in [6] was “Not Active” each time.

Regarding `N#CN/C(=N\C1(c2cccc(Cl)c2)CCC1)Nc1cc(C(F)(F)F)cc(C(F)(F)F)c1`, the results for the IC50 in [4] and in [2] were 20 µM and 2.8 µM, respectively. This molecule registered an Efficacy in test [5] of 66%.

Turning to `CC(C)CC/N=C(\NC#N)Nc1cc(C(F)(F)F)cc(C(F)(F)F)c1`, the IC50 in test [4] worked out at 4.7 µM. In [5], this molecule returned an Efficacy of 77%.

On to `C[C@H](/N=C(\NC#N)Nc1cc(C(F)(F)F)cc(C(F)(F)F)c1)C(C)(C)C`, for which the IC50 in [4] came to 12 µM; in [2], 13.7 µM; in [3] it was 11.9 µM. The molecule also came in with an Efficacy in test [5] of 67%.

Take `N#CN/C(=N\C1CCCC1)Nc1cc(Cl)cc(Cl)c1`: the IC50 in test [4] came out at 12 µM; in test [2], 28.7 µM; in [3], 75 µM. In addition, the Efficacy in [5] was found to be 18%.

As to `C[C@H](/N=C(\NC#N)Nc1cc(Cl)cc(Cl)c1)c1ccccc1`, the results for the IC50 in [4] and in test [2] were 25 µM and 39.8 µM, respectively. This molecule also returned an Efficacy in [5] of 27%.

For `CC(C)/N=C(\NC#N)Nc1cc(Cl)cc(Cl)c1`, the figures for the half-inhibitory concentration (IC50) entry in test [1], in test [6] and in test [3] were “Not Active”, “Not Active” and 52 µM, respectively.

For the molecule `C[C@@H](/N=C(\NC#N)Nc1cc(Cl)cc(Cl)c1)c1ccccc1`, the IC50 entry in test [1] was “Not Active”; in test [2] it was 16.1 µM; in test [3], 43.8 µM. For the same molecule, the Efficacy in [5] was 22%.

With `CC(C)CC/N=C(\NC#N)Nc1cccnc1`, the half-inhibitory concentration (IC50) result in test [1] is “Not Active”; in test [2] it was 1.2 µM. In test [5], this molecule returned an Efficacy of 23%.

Regarding `CC(C)C(C)/N=C(\NC#N)Nc1cc(C(F)(F)F)cc(C(F)(F)F)c1` (stereo unspecified), the IC50 in test [4] came to 5.5 µM; in test [2], 5.2 µM; in test [3], 17.6 µM. This molecule also displayed an Efficacy in test [5] of 69%.

As for `N#CN/C(=N\C1CCCC1)Nc1cc(C(F)(F)F)cc(C(F)(F)F)c1`, the IC50 in test [7] is 1240 nM; in test [4] it was 4.7 µM; in test [2] it was 5.45 µM; in test [3], over 300 µM. For the same molecule, the EC50 in test [8] was over 30 µM; in [9] it was 10.4 µM; in test [11] it was 1000 nM. Moreover, the Efficacy in test [10] and in test [5] was 65% throughout. Moreover, the Emax in test [12] is 95%.

Regarding `CC1=Nc2ccc(Cl)cc2S(=O)(=O)N1` [DIAZOXIDE], the IC50 in [4] amounted to 13.7 µM; in [3], 12.8 µM. In addition, the Efficacy in [5] amounted to 23%.

With `CC(C)CC/N=C(\NC#N)Nc1cc(Cl)cc(Cl)c1`, the EC50 in [13] was 2000 nM; in test [16] it was over 30 µM; in test [18], 22 µM. The IC50 in test [4] worked out at 0.8 µM; in test [17], 3.8 µM; in [2], 4.2 µM. Moreover, the results for the Efficacy in [14] and in test [5] were 72% and 60%, respectively. For the same molecule, the maximal response (Emax) in test [15] came to 98%.

With `C[C@@H](/N=C(\NC#N)Nc1cc(C(F)(F)F)cc(C(F)(F)F)c1)C(C)(C)C`, the IC50 in test [4] came to 18 µM; in test [2], 4.4 µM; in test [3] it was 20.3 µM. This molecule had an Efficacy in test [5] of 68%.

Turning to `COc1cc(N/C(=N/C2CCCC2)NC#N)cc(C(F)(F)F)c1`, the IC50 entry in [1] was “Not Active”; in test [6] it was “Not Active”; in test [3], 75 µM.

For `CC(C)/N=C(\NC#N)Nc1cc(C(F)(F)F)cc(C(F)(F)F)c1`, the IC50 entry is “Not Active” in test [1] and 41.4 µM in [2]. This molecule displayed an Efficacy in test [5] of 20%.

`N#C/N=C(\Nc1cccnc1)NC1(c2cccc(Cl)c2)CCC1`: in test [19], the EC50 was found to be 113 µM.

In the case of `CCC(C)(C)/N=C(\NC#N)Nc1cc(Cl)cc(Cl)c1`, the IC50 in test [4] turned out to be 24 µM; in [2], 48.5 µM. In [5], this molecule gave an Efficacy of 32%.

The record behind these values is ChEMBL document CHEMBL1148327, “Arylcyanoguanidines as activators of Kir6.2/SUR1K ATP channels and inhibitors of insulin release” (J Med Chem, 2004).
